In brackets after ≈: the same amount, converted by molar mass.
Legend:
[1] = target: 3',5'-cyclic-AMP phosphodiesterase 4B (Homo sapiens, UniProt Q07343); experiment: Inhibition of recombinant human PDE4B1 using [3H]-cAMP as substrate […] measured after 60 mins by scintillation proximity assay
In short: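 Compounds ranged from 10 μM to 10 pM. The reaction was started with PDE4 enzyme and run 60 min at room temperature with agitation (about 10−20% conversion), then stopped with SPA beads. [3H]-AMP was counted by scintillation.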

[2] = Inhibition of PDE4 in human whole blood PBMC assessed as reduction in LPS-induced TNFalpha production after 24 hrs by ELISA
In short: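 Heparinized whole blood from healthy donors was preincubated with LPS (1 μg/mL final) at 37 °C for 10 min. It was then added to compounds in DMSO and incubated 24 h at 37 °C with agitation, then centrifuged. Serum TNF-α was measured by sandwich ELISA with TMB read-out at 450 nm. Experiments were done 2−3 times and duplicates were averaged.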

[3] = Apparent permeability of the compound by PAMPA assay; type: physicochemical
[4] = Thermodynamic solubility of the compound at 37 degC
[5] = Cmax in Sprague-Dawley rat at 500 ug/kg, iv; type: ADME; set-up: dose 500 ug/kg, route intravenous; conditions: in vivo, 0.5 mg/kg
[6] = AUC in Sprague-Dawley rat at 500 ug/kg, iv; type: ADME; conditions: in vivo, 0.5 mg/kg
[7] = Volume of distribution at steady state in Sprague-Dawley rat at 500 ug/kg, iv; type: ADME; conditions: in vivo, 0.5 mg/kg, read-out: Vdss
[8] = Half life in Sprague-Dawley rat at 500 ug/kg, iv; type: ADME; conditions: in vivo, 0.5 mg/kg
[9] = Clearance in Sprague-Dawley rat at 500 ug/kg, iv; type: ADME; conditions: in vivo, 0.5 mg/kg
Lung [10] = experiment: Drug level in Sprague-Dawley rat lung at 1000 ug/kg, it administered as dry powder measured over 24 hrs post dose; type: ADME, tissue-based; conditions: in vivo, inhaled_or_intranasal, 1 mg/kg
In short: (§1)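 Dry powder (5% w/w with lactose) was given intratracheally to rats. Compound was recovered from lung biopsies at times over a 24 h period and expressed as percentage of the total administered dose.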

[11] = Plasma concentration in Sprague-Dawley rat at 1000 ug/kg, it measured up to 1 hr post dose; type: ADME, cell-free; conditions: inhaled or intranasal, 1 mg/kg
Rattus norvegicus [12] = experiment: (§2) Antiinflammatory activity in Sprague-Dawley rat LPS-induced neutrophilia model assessed as inhibition of LPS-induced increase in netrophils in bronchoalveolar lavage at 1000 ug/kg, it administered single dose as microspray dosed 1 hr prior to nebulized LPS challenge measured after 4 hrs by flow cytometric analysis; type: functional
In short: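 Compound was suspended in PBS with 0.2% Tween 80, homogenized, and lower doses were made by 1:10 dilution. Rats (male Sprague-Dawley, 230−280 g, fasted, isoflurane) received 0.2 mL intratracheally by microsprayer, about 1 cm above the carina. Nebulized LPS challenge (30 mL over 40 min) followed 1 h later. BAL neutrophils were counted by flow cytometry 4 h after challenge.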

Rattus norvegicus [13] = experiment: as §2, with “at 100 to 3000” for “at 1000”, “administered as” for “administered”, “dose via dry powder insufflator” for “dose as microspray”, “1 to 18 hrs” for “1 hr”; type: functional
In short: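 Male Sprague-Dawley rats (230−280 g, fasted) were anaesthetized with isoflurane. Micronized compound co-mixed with lactose (5 mg of mix) was insufflated intratracheally through a cannula with 5 mL air. One or 18 h later, LPS solution (30 mL) was nebulized into a chamber over 40 min. After 4 h, BAL was done with 2 × 2 mL PBS and neutrophils were counted by flow cytometry. Controls were lactose alone and fluticasone (10% in lactose).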

Rattus norvegicus [14] = experiment: Pro-inflammatory activity in Sprague-Dawley rat assessed as increase in neutrophils in bronchoalveolar lavage at 1000 ug/kg, it administered as single dose via dry powder insufflator after 18 hrs post dose by flow cytometric analysis relative to basal level; type: ADME; conditions: in vivo, inhaled_or_intranasal, 1 mg/kg
Rattus norvegicus [15] = experiment: Pro-inflammatory activity in Sprague-Dawley rat assessed as increase in neutrophils in bronchoalveolar lavage at 3000 ug/kg, it administered as single dose via dry powder insufflator after 18 hrs post dose by flow cytometric analysis relative to basal level; type: ADME; conditions: in vivo, inhaled_or_intranasal, 3 mg/kg
In short: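 Fasted male Sprague-Dawley rats (230−280 g) under isoflurane received 5 mg […] co-mixed with lactose, delivered intratracheally by DP-4 insufflator with 5 mL air. 18 h later, LPS (1:100 dilution of 10 mg/mL in PBS; 30 mL) was nebulized in chambers over 40 min. BAL was taken 4 h later and neutrophils were counted by flow cytometry. Lactose-only control.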

Mustela putorius furo [16] = experiment: Toxicity in ferret assessed as emesis at 30 ug/kg, it administered as dry powder co-mixtured with lactose after 1 hr post dose; conditions: in vivo, inhaled_or_intranasal, 0.03 mg/kg
Mustela putorius furo [17] = experiment: Toxicity in it dosed ferret assessed as emesis administered as dry powder co-mixtured with lactose after 1 hr post dose; type: organism-based; conditions: in vivo, inhaled_or_intranasal
Lung [18] = experiment: Drug level in Sprague-Dawley rat lung at 1000 ug/kg, it administered as dry powder measured up to 6 hrs post dose; type: ADME, tissue-based; conditions: in vivo, inhaled_or_intranasal, 1 mg/kg; in short: as §1
Lung [19] = experiment: Drug level in Sprague-Dawley rat lung at 1000 ug/kg, it administered as dry powder measured at 6 hrs post dose; type: ADME, tissue-based; conditions: in vivo, inhaled_or_intranasal, 1 mg/kg; in short: as §1
Lung [20] = experiment: Drug level in Sprague-Dawley rat lung at 1000 ug/kg, it administered as dry powder measured up to 18 hrs post dose; type: ADME, tissue-based; conditions: in vivo, inhaled_or_intranasal, 1 mg/kg; in short: as §1

3',5'-cyclic-AMP phosphodiesterase 4B, sequence (Q07343 whole entry): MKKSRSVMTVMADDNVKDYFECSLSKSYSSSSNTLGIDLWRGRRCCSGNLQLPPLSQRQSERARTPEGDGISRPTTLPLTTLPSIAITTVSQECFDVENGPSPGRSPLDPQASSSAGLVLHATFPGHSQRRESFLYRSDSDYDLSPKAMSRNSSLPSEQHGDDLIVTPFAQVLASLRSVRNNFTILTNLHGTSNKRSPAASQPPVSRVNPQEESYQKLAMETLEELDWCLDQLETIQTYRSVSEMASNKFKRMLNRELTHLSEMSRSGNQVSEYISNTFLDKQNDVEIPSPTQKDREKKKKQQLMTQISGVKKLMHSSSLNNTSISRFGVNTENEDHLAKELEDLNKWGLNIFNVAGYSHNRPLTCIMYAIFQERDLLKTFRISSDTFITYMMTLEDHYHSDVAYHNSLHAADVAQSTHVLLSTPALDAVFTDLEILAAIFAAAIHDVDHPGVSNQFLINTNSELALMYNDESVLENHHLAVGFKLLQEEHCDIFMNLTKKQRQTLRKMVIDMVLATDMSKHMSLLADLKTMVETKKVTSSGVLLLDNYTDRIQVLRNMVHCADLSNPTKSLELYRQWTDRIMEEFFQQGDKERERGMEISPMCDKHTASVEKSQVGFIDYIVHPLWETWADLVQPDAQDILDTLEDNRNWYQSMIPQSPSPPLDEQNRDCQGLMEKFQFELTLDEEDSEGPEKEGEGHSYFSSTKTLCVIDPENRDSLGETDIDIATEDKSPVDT

Question: For `COc1cccc(Nc2cc(-c3ccccc3OC)nc3c2C(=O)NCC3)c1`, which IC50 [1] is on record?
Answer: 32 nM

Question: Which results are given for `O=C1NCCc2nc(-c3ccccc3)cc(Nc3ccc(C[C@@H](O)CO)cc3)c21`?
Answer: IC50 [2]: 0.49 nM; IC50 [1]: 8.7 nM

Question: With `COc1cccc(Nc2cc(-c3cccc(-c4ccc(C(=O)O)cc4)c3)nc3c2C(=O)NCC3)c1` as the molecule, how does the IC50 [2] read?
Answer: 5.7 nM

Question: What about the IC50 [1] of the same molecule?
Answer: 0.35 nM

Question: And the Papp [3]?
Answer: 3.5 ×10⁻⁶ cm/s

Question: Which IC50 [2] does the source give for `COc1cccc(Nc2nc(-c3ccccc3)nc3c2C(=O)NCC3)c1` here?
Answer: 40 nM

Question: What about the IC50 [1] of the same molecule?
Answer: 52 nM

Question: With `Cc1ccncc1Nc1cc(-c2ccccc2)nc2c1C(=O)NCC2` as the molecule, how does the IC50 [1] read?
Answer: 42 nM

Question: Which results are given for `COc1cccc(Nc2cc(-c3ccccc3)nc3c2C(=O)NCC3)c1`?
Answer: IC50 [2]: 5.4 nM; IC50 [1]: 1.6 nM; Papp [3]: 2 ×10⁻⁶ cm/s

Question: With `CN(C)CCCNC(=O)c1cccc(-c2cccc(-c3cc(Nc4cccc5ncccc45)c4c(n3)CCNC4=O)c2)c1` as the molecule, how does the IC50 [2] read?
Answer: 0.36 nM

Question: And the IC50 [1]?
Answer: 0.11 nM

Question: Which IC50 [1] does the source give for `COc1cccc(Nc2cc(-c3cc[n+]([O-])cc3)nc3c2C(=O)NCC3)c1` here?
Answer: 51 nM

Question: With `O=C1NCCc2nc(-c3ccccc3)cc(Nc3n[nH]c4ncccc34)c21` as the molecule, how does the IC50 [2] read?
Answer: 3 nM

Question: And the IC50 [1]?
Answer: 5.6 nM

Question: With `COc1cccc(Nc2cc(-c3cccc(-c4cccc(O)c4)c3)nc3c2C(=O)NCC3)c1` as the molecule, how does the IC50 [2] read?
Answer: 4.2 nM

Question: And the IC50 [1]?
Answer: 1.8 nM

Question: With `COc1cc(Nc2cc(-c3ccccc3)nc3c2C(=O)NCC3)ccc1C(=O)O` as the molecule, how does the IC50 [2] read?
Answer: 9.9 nM

Question: What about the IC50 [1] of the same molecule?
Answer: 2.3 nM

Question: For `COc1cccc(Nc2cc(-c3cccc(-c4cccc(C(N)=O)c4)c3)nc3c2C(=O)NCC3)c1`, which IC50 [2] is on record?
Answer: 2.3 nM

Question: And the IC50 [1]?
Answer: 0.28 nM

Question: With `COc1cccc(Nc2cc(-c3cccc(-c4cc(C(=O)O)ccc4O)c3)nc3c2C(=O)NCC3)c1` as the molecule, how does the IC50 [2] read?
Answer: 140 nM

Question: And the IC50 [1]?
Answer: 9.6 nM

Question: With `O=C(NC1CC1)c1cccc(-c2cccc(-c3cc(Nc4cccc5ncccc45)c4c(n3)CCNC4=O)c2)c1` as the molecule, how does the IC50 [2] read?
Answer: 0.12 nM

Question: What about the IC50 [1] of the same molecule?
Answer: 0.17 nM

Question: And the Papp [3]?
Answer: 0.15 ×10⁻⁶ cm/s

Question: What about the solubility thermodynamic [4] of the same molecule?
Answer: 4 µg/mL (≈ 7.61 µM)

Question: What about the Cmax [5] of the same molecule?
Answer: 118 ng/mL

Question: What about the AUC [6] of the same molecule?
Answer: 108 ng·h/mL

Question: What about the Vd [7] of the same molecule?
Answer: 3.9 L/kg

Question: And the half-life [8]?
Answer: 54 min

Question: And the clearance [9]?
Answer: 79 mL/min/kg

Question: What about the Drug uptake (Lung [10]) of the same molecule?
Answer: 15%

Question: And the concentration at 1 h [11]?
Answer: < 5 ng/mL

Question: And the inhibition in vivo at 1 mg/kg (Rattus norvegicus [12])?
Answer: 58%

Question: What about the Imax (Rattus norvegicus [13]) of the same molecule?
Answer: 35%

Question: And the “fold change (FC)” value (Rattus norvegicus [14])?
Answer: 0.7

Question: What about the “fold change (FC)” value (Rattus norvegicus [15]) of the same molecule?
Answer: 1.3

Question: And the Activity (Mustela putorius furo [16])?
Answer: Non-Toxic

Question: What about the Activity (Mustela putorius furo [17]) of the same molecule?
Answer: Dose-dependent effect

Question: And the Drug uptake (Lung [18])?
Answer: 36%

Question: And the Drug uptake (Lung [19])?
Answer: 20%

Question: And the Drug uptake (Lung [20])?
Answer: 18%

Question: What does the source list for `COc1cccc(Nc2cc(-c3cccc(-c4cccc(C(=O)NCCN(C)C)c4)c3)nc3c2C(=O)NCC3)c1`?
Answer: IC50 [2]: 2.8 nM; IC50 [1]: 0.23 nM

Question: Which IC50 [1] does the source give for `COc1cccc(Nc2cc(-c3ccccc3)nc3c2C(=O)NCC3C)c1` (stereo unspecified) here?
Answer: 640 nM

Question: For `O=C(NC1CC1)c1cccc(-c2cccc(-c3cc(Nc4cccc5c4ccc[n+]5[O-])c4c(n3)CCNC4=O)c2)c1`, which IC50 [2] is on record?
Answer: 0.075 nM

Question: And the IC50 [1]?
Answer: 0.045 nM

Question: For `O=C1NCCc2nc(-c3ccccc3)cc(Nc3nn(-c4ccccc4)c4ncccc34)c21`, which IC50 [1] is on record?
Answer: 56 nM

Question: Which IC50 [2] does the source give for `NC(=O)c1ccc(Nc2cc(-c3ccccc3)nc3c2C(=O)NCC3)cc1` here?
Answer: 4.2 nM

Question: What about the IC50 [1] of the same molecule?
Answer: 1.5 nM

Question: For `NC(=O)c1cnc(-c2ccccc2)cc1Nc1cccc2ncccc12`, which IC50 [1] is on record?
Answer: 35 nM

Question: With `COc1cccc(Nc2cc(-c3ccccc3)ncc2C(N)=O)c1` as the molecule, how does the IC50 [1] read?
Answer: 240 nM

Question: With `Cn1nc(Nc2cc(-c3ccccc3)nc3c2C(=O)NCC3)c2cccnc21` as the molecule, how does the IC50 [1] read?
Answer: 11 nM

Question: Which results are given for `N#C/N=C1\NCCc2nc(-c3ccc(F)c(F)c3)cc(Nc3cccc4ncccc34)c21`?
Answer: IC50 [2]: 17 nM; IC50 [1]: 0.89 nM

Question: Which IC50 [1] does the source give for `COc1cc(Nc2cc(-c3ccccc3)nc3c2C(=O)NCC3)cc(OC)c1` here?
Answer: 27 nM

Question: What does the source list for `O=C(NC1CC1)c1cccc(-c2cccc(-c3cc(Nc4cncc5ccccc45)c4c(n3)CCNC4=O)c2)c1`?
Answer: IC50 [2]: 1.1 nM; IC50 [1]: 0.32 nM

Question: For `O=C1NCCc2nc(-c3ccccc3)cc(Nc3cccc4ncccc34)c21`, which IC50 [2] is on record?
Answer: 0.92 nM

Question: What about the IC50 [1] of the same molecule?
Answer: 0.96 nM

Question: Which IC50 [1] does the source give for `Nc1cc(-c2ccccc2)nc2c1C(=O)NCC2` here?
Answer: 2400 nM

Question: Which results are given for `CCOC(=O)c1ccc(-c2cccc(-c3cc(Nc4cccc5ncccc45)c4c(n3)CCNC4=O)c2)cc1`?
Answer: IC50 [2]: 0.66 nM; IC50 [1]: 1.2 nM
